Publication PMC10431048 (CPT: Pharmacometrics & Systems Pharmacology, 2023)
Values joined by “and” are separate entries in the source; they are usually repeats but may differ in a detail not shown here. Identical values can stand only once. “Also recorded” adds a separate entry of the source. Like-named read-outs stand apart in the source and are kept apart here.

Columns and labels:
[1] = sparsentan 400 titrating to 800 mg/day vs irbesartan, week 36; cited from earlier work
[2] = type: in vivo, human; details: for change in steady-state AUC vs base: 800 mg once daily
In short: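 Simulated steady-state exposure (AUC, Cmax, Cmin) at 800 mg/day from the final model for a typical white male FSGS subject: 800-mg tablet, median ALKP and CrCL, no moderate or strong CYP3A4 inhibitor. Continuous covariates were set one at a time to 5th and 95th percentiles, and categorical covariates to alternative categories. Multivariate effects came from post hoc individual estimates stratified by covariate category.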

[3] = cited from earlier work
[4] = mass balance study; ref study 021HVOL16005, data on file; cited from earlier work
Population PK model = type: in vivo, human
In short: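 Plasma from nine trials (healthy, hepatic-impaired, FSGS; K2EDTA; acetonitrile precipitation; deuterated internal standard) was assayed by LC-MS/MS, 2.00–4000 ng/mL, LLOQ 2 ng/mL; samples below LLOQ were excluded. NONMEM FOCE-I fit: two compartments, lag plus first-order absorption, proportional-plus-additive error, nonlinear Frel above 200 mg, instant CL/F induction after first dose. Covariates: forward p<0.01, backward p<0.001. Bootstrap gave standard errors.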

[5] = mild and moderate hepatic impairment; ref study 021IHFX16009, data on file; cited from earlier work
CYP3A = details: ref data on file, cited from earlier work
[6] = ALKP at the 5th and 95th percentile
[7] = CrCL at the 5th and 95th percentile
[8] = covariates other than moderate/strong CYP3A4 inhibitors, steady-state 800 mg
[9] = log-domain coefficient, vs capsule
[10] = log-domain coefficient, vs white

effect of ALKP on AUC [2, 6]: < 15%
effect of ALKP on Cmax [2, 6]: < 10%
impact of CrCL on AUC [2, 7]: < 20%
impact of CrCL on Cmax [2, 7]: < 10%
steady-state exposures across race ([2]; FSGS, 800-mg tablet): comparable
steady-state exposure by age bracket ([2]; FSGS, 800-mg tablet, age 8-17, 18-64, >=65 years): increase
increase in steady-state Cmax by formulation ([2]; capsule and crushed tablet formulations compared to tablet, 800 mg): less than 10%
effect of other covariates on AUC [2, 8]: less than 20%
effect of other covariates on Cmax [2, 8]: less than 20%
impact of sex and race on steady-state AUC ([2]; female, White, Black, Asian): < 15%
impact of sex and race on steady-state Cmax ([2]; female, White, Black, Asian): < 15%
change in steady-state Cmax vs base ([2]; moderate CYP3A4 inhibitor comedication): 16.0%
change in steady-state AUC vs base ([2]; moderate CYP3A4 inhibitor comedication, FSGS): 31.4% and 31%
change in steady-state AUC vs base ([2]; strong CYP3A4 inhibitor comedication, FSGS): 191.3% and 191%
Vc/F (derived) (Population PK model; 800 mg dose): 69.5 L
Vp/F (derived) (Population PK model; 800 mg dose): 17.0 L
CL/F (derived) (Population PK model; 800 mg dose, single dose, reference subject): 5.47 L/h
Q/F (Population PK model; 400-mg dose, reference subject): 2.03 L/h
Vp/F (Population PK model; 400-mg dose, reference subject): 12.1 L
Vc/F (Population PK model; 400-mg dose, reference subject white female, 400-mg capsule): 49.3 L
effect of co-medications on PK (Population PK model; acid reducer (including proton pump inhibitors), P-gp inhibitor, or mild CYP3A4 inhibitor): No significant effect
Induction change in CL (Population PK model; additional CL at steady-state (CYP3A auto-induction), 400-mg reference subject): 1.23 L/h
Ka (Population PK model; capsule (reference)): 0.740 h⁻¹
half-life (Population PK model; human, plasma, oral, 800 mg): 9.6 h
Variance Ka (Population PK model; interindividual random effect): 0.474
Variance Vc (Population PK model; interindividual random effect): 0.234
Effect on Ka: Crushed tablet (Population PK model; [9]): 0.080
Effect on Ka: Tablet (Population PK model; [9]): −0.306
Effect on Vc: Asian (Population PK model; [10]): 0.265
Effect on Vc: Black or African American (Population PK model; [10]): 0.309
increase of clearance due to CYP3A auto-induction at steady-state (Population PK model; steady-state vs first dose): 32%
Compound: CCCCC1=NC2(CCCC2)C(=O)N1Cc1ccc(-c2ccccc2S(=O)(=O)Nc2noc(C)c2C)c(COCC)c1 [sparsentan]
FPRE response, interim results [1]: significantly greater
effect of formulation on steady-state AUC ([2]; capsule and crushed tablet compared to tablet): unaffected; also recorded: no overall change
reduction in urinary protein to creatinine ratio (UP/C) ([3]; sparsentan 200, 400, or 800 mg/day vs irbesartan 300 mg/day, 8 weeks): higher reduction
rates of patients reaching the FSGS partial remission end point (FPRE) ([3]; sparsentan vs irbesartan): higher rates
urinary excretion [4]: 2.18 % of the radioactive dose
effect of hepatic impairment on sparsentan exposure [5]: not having a large effect
interaction with CYP3A in vitro (CYP3A; in vitro): competitive inhibitor and inducer
metabolism (CYP3A): primarily metabolized by CYP3A
